Rows were chosen to be rich in hits. Some 2.3% of all compounds tested hit in one or more screens of this group.
HCV core dimer – blocks dimerization of HCV core protein | AID 1899 | inhibition, % at 5 µM | TR-FRET GST/Flag-core106 dimerization, 1536-well | 0.33% of 300,000 active;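 active = inhibition above the mean of all tested compounds plus 3 SD, set per screening campaign, cut at about 45% in these data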
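System – GST-tagged and Flag-tagged HCV core protein residues 1-106 · Repeats – one well for each compound · Technique – TR-FRET 671 and 617 nm emission · Doses – one concentration, 5 µM, in 0.5% DMSO · Times – 4 h, 22.5 °C incubation · Also added – Eu donor and XL665 acceptor anti-tag antibodies · Measure – percent inhibition of core106 dimerization signal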
GPR7 antag – blocks human GPR7 receptor signaling. P48145. GPR7-expressing cells, fluorescence antagonist assay. inhibition, % at 4.4 µM. 1.1% of 290,000 active; in the data active = inhibition above about 16%, passing the limit was not always enough;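 also: cells stimulated with the agonist NPW; 0% = agonist with vehicle and 100% = vehicle without agonist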
EBV gp42 block – EBV gp42 inhibition; Q1HVG2; Fluorescence polarization binding assay, mP read-out; inhibition, % (tested at 21.74 µM); 0.42% of 220,000 active; AID 1085; in the data active = inhibition above about 50%
Target sequence (Q1HVG2 whole entry, looked up): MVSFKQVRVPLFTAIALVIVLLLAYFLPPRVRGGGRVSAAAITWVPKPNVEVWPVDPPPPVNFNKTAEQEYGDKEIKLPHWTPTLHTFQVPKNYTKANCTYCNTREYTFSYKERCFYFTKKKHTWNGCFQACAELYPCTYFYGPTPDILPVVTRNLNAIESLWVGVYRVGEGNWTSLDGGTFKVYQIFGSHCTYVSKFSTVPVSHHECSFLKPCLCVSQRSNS
ZTA counter – counter-screen for EBNA-1 inhibitors: inhibitors of Epstein-Barr virus ZTA; P03206; 0.15% of 320,000 active; inhibition, % at 11 µM; ZTA-DNA binding, fluorescence polarization; in the data active = inhibition above about 33%
Target sequence (P03206 whole entry, looked up): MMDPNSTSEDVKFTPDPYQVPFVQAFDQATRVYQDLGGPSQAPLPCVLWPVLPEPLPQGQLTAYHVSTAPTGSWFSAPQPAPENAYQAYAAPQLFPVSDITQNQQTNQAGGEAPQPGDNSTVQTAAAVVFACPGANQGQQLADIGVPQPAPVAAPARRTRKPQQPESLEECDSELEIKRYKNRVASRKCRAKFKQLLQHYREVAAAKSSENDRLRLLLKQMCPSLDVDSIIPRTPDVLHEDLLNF
EBNA-1 inh – blocks EBNA-1 binding to DNA | EBNA-1 DNA binding, fluorescence polarization | inhibition, % at 14.8 µM | 0.34% of 300,000 active | AID 1950; in the data active = inhibition above about 28%
NS3 helicase inh – inhibitors of Hepatitis C virus NS3 helicase. NS3 helicase DNA unwinding, Cy5 molecular beacon fluorescence. inhibition, % at 10.9 µM. 0.56% of 290,000 active. AID 1800;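 active = inhibition above the mean of all tested compounds plus 3 SD, set per campaign, cut at about 35% in these data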;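 also: 0% = DMSO wells and 100% = thioflavine S control wells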
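Measured by: Cy5 fluorescence, 0 and 60 min reads / Assay system: NS3 helicase fragment of HCV / Control set: low DMSO, high thioflavine S at 110 µM / Times: 1 h reaction at 25 °C, ATP-initiated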
GPR7 antag cf – human GPR7 antagonism, confirmation assay. shares compounds with GPR7 antag. GPR7-expressing cells, calcium fluorescence antagonist mode. inhibition, % at 4.4 µM. 52% of 2,400 active; in the data active = inhibition above about 24%;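 also: stimulated with the GPR7 agonist NPW; 0% = agonist plus vehicle and 100% = vehicle alone without agonist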
MCHR1 antagonist – antagonizes human MCHR1, a GPR7 antagonist counter-screen | inhibition, % at 4.4 µM | 62% of 2,400 active | MCHR1-expressing cells, fluorescence antagonist assay | shares compounds with GPR7 antag | AID 2148; in the data active = inhibition above about 22%;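 also: 0% = vehicle with agonist and 100% = vehicle without agonist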
* = called active by the depositor; . = no result shown.

SMILES	HCV core dimer	GPR7 antag	EBV gp42 block	ZTA counter	EBNA-1 inh	NS3 helicase inh	GPR7 antag cf	MCHR1 antagonist
CCCCn1c(N)c(-c2nc3ccccc3s2)c2c([N+](=O)[O-])nn(C)c(=O)c21	3.0	-2.9	5.0	7.2	0.1	7.7	.	.
O=C(Nc1ccc2c(c1)C(=O)NC2=O)c1ccccc1	6.0	3.4	.	4.5	-0.5	7.2	.	.
Cc1ccc2nc(-c3ccc(NC(=O)COC(=O)c4ccc([N+](=O)[O-])o4)cc3)sc2c1	4.1	-2.5	2.8	6.8	-1.2	-10.9	.	.
Cc1ccc(/C([O-])=C(/C(=S)NCc2ccc3c(c2)OCO3)[n+]2ccc(N(C)C)cc2)c(C)c1	4.7	-2.1	-6.9	3.7	-1.6	-7.9	.	.
Cc1ccc(N2C(=O)[C@@H]3C(c4cccnc4)=NO[C@@H]3C2=O)cc1	4.1	14.5	-1.2	11.8	2.1	-2.8	.	.
Cc1ccc2c(CN3CCCCC3CCO)cc(=O)oc2c1 (centres undefined)	2.0	1.0	.	-4.7	6.1	10.7	.	.
N#CCCn1cc(/C=N/O)c(-c2ccc(Cl)cc2)n1	5.0	4.3	-18.5	-15.2	-10.1	8.0	.	.
CCn1nc(C(C)C)cc1C(=O)N1CCCC(CO)(Cc2ccc(F)cc2F)C1 (centres undefined)	2.8	27.7*	.	8.4	-3.8	26.3	10.4	27.1*
O=C1CS/C(=N/N=C/c2ccccc2)N1c1ccc(O)cc1	-6.9	-4.7	.	6.3	4.2	-7.0	.	.
O=[N+]([O-])c1ccc(N2CCN(c3ccc(F)cc3)CC2)nc1	1.6	46.9*	.	-6.8	2.1	-1.8	45.0*	55.6*
O=C(NCC(=O)N(c1ccccc1F)C(C(=O)NC1CCCC1)c1ccco1)c1ccco1 (centres undefined)	-0.3	-19.4	-13.0	2.5	-23.4	-0.9	.	.
O=C1NC2(CCCCC2)C(=O)N1c1cccc(Cl)c1	-0.2	-0.2	.	-6.8	-10.4	11.2	.	.
COc1cccc(CN2CCC(Oc3ccc(C(=O)NCc4ccccn4)cc3)CC2)c1O	.	0.5	.	.	.	-12.0	.	.
CCOC(=O)CC1(NC(=O)C2CCC(=O)N(CCc3ccccc3)C2)CCCCC1 (centres undefined)	1.9	-7.0	.	21.1	-7.6	-11.2	.	.
COc1cc([N+](=O)[O-])cc(/C=N\NC(=O)C2COc3ccccc3O2)c1O (centres undefined)	-21.4	-14.9	-11.7	8.0	4.3	10.8	.	.
CC(NCc1cc(Br)ccc1OCC(=O)NCc1ccccc1)c1ccccc1 (centres undefined)	-1.3	29.8*	-21.4	0.3	-10.5	-39.2	34.0*	39.5*
CN(c1ccc(C(=O)N2CCN(Cc3ccccc3)CC2)cc1)S(=O)(=O)c1ccc(Cl)cc1	-1.9	31.8*	.	-7.4	7.2	-23.8	20.3	33.2*
Cn1cc(C(=O)c2cccc(Cl)c2)cc1/C=N\O	-1.7	22.0*	-24.4	-6.0	0.0	14.5	-3.2	-6.2
COc1ccc(S(=O)(=O)N2CCN(C(=O)COc3ccc(C)c(C)c3)CC2)cc1OC	8.3	-4.3	.	8.1	-1.7	-3.4	.	.
c1ccc(CN(Cc2ccco2)C(c2ccncc2)c2nnnn2C2CCCC2)cc1 (centres undefined)	0.0	-6.0	-8.2	6.5	1.4	1.9	.	.
COc1ccc(CC2(CO)CCN(C(C)Cc3ccc(Cl)cc3)CC2)cc1 (centres undefined)	-3.7	21.3*	-19.3	2.7	-5.3	-13.2	4.6	20.3
Cc1ccc(CNC(=O)C2CC(c3cccc([N+](=O)[O-])c3)=NO2)cc1 (centres undefined)	1.8	31.9*	-9.5	-9.1	-1.1	-10.2	18.5	33.9*
OCCC1CN(Cc2ccc3cccc(F)c3n2)CCN1Cc1ccccc1 (centres undefined)	1.6	-10.9	.	8.5	-3.0	-0.4	.	.
COc1ccc(NC(=O)CN(C)C(=O)CCCSc2nc3ccccc3[nH]2)cc1	-0.1	.	.	11.2	-1.8	.	.	.
CCOc1cc(/C=C2/COc3ccccc3C2=O)ccc1OCC(=O)N(C)C	.	23.6*	-10.6	.	.	3.2	4.7	21.4*
SMILES	HCV core dimer	GPR7 antag	EBV gp42 block	ZTA counter	EBNA-1 inh	NS3 helicase inh	GPR7 antag cf	MCHR1 antagonist
CCN(CCO)c1nc(NCc2ccccc2)c2cnn(C)c2n1	1.4	-5.0	.	-2.7	10.4	-1.2	.	.
NS(=O)(=O)c1cccc(NS(=O)(=O)c2cccc(C(F)(F)F)c2)c1	2.0	-1.8	-28.0	-1.8	4.2	-0.4	.	.
Cc1ccc(CN(c2ccc(C(=O)N3CCc4ccccc4C3)cc2)S(C)(=O)=O)cc1	6.6	33.3*	-6.9	5.8	-5.6	-11.7	31.6*	47.4*
Cc1ccc(C(=O)N2CCCCC2)cc1S(=O)(=O)N1CCCCCC1	12.8	21.5*	.	-3.8	-0.8	-4.6	25.5*	5.3
Clc1ccc(OCCOCCN2CCc3ccccc3C2)c(Cl)c1	0.1	29.6*	-21.5	8.6	3.1	-68.4	17.2	30.4*
O=C(CN1C(=O)COc2ccccc21)N1CCOCC1	4.4	32.0*	.	-4.8	-14.4	15.3	-2.8	-1.0
O=C(O)Cn1c2ccccc2c2ccccc21	-2.2	-7.6	-6.5	-1.6	-0.3	-0.3	.	.
O=C(c1ccccc1F)N(NC(=O)C(O)(c1ccccc1)c1ccccc1)c1ccccc1	9.8	34.9*	3.7	-6.3	2.7	-8.5	36.5*	31.1*
O=C(c1cnccn1)N(Cc1cccs1)C1(C(=O)NC2CCCCC2)CCCCC1	11.4	41.4*	-7.7	-0.2	2.3	1.5	30.3*	30.0*
Cc1nc2ccc(C(=O)N3CCCC(CO)(Cc4ccc(F)cc4F)C3)cc2nc1C (centres undefined)	-11.4	31.7*	.	3.5	-10.3	6.1	-10.0	12.1
CO/N=C/NC(=O)N1OC[C@@H]2COc3ccc4ccccc4c3[C@@H]21	-0.8	1.9	3.0	3.3	2.7	-3.0	.	.
COc1ccc2c(c1OC)C(=O)N(c1ccc(C)cc1)C2	-3.4	23.4*	-17.7	-4.3	5.9	27.0	9.0	2.0
N/C(=N\c1nc2c(c(=O)[nH]1)CCCC2)Nc1ccccc1	-0.2	30.8*	-15.1	-5.2	2.7	3.8	7.6	17.7
O=C(CN1C(=O)C2C3C=CC(C3)C2C1=O)NC1CCCc2ccccc21 (centres undefined)	-3.8	30.2*	-12.1	2.6	3.8	-0.2	-1.3	6.4
O=C(CC1N=C2c3ccccc3N=C(SCc3ccc(F)cc3)N2C1=O)NCc1ccco1 (centres undefined)	0.1	-2.9	8.6	-9.1	8.4	13.5	.	.
Cc1ccc(NC(=O)CN2C(=O)N/C(=C/c3ccc(N4CCOCC4)cc3)C2=O)cc1	11.4	-2.3	-40.2	-2.8	-1.2	4.1	.	.
OC(CNCc1ccco1)Cn1c2ccccc2c2ccccc21 (centres undefined)	-12.5	21.2*	-14.5	-6.0	-5.3	-61.1	18.6	14.4
CC(=O)Nc1ccc(S(=O)(=O)NCCC(=O)OC(C)C(=O)c2ccc(C)cc2)cc1 (centres undefined)	5.0	27.1*	.	2.4	-11.9	-4.6	20.1	45.5*
